ChEMBL document CHEMBL3994624, “Antimalarial Pyrido[1,2-a]benzimidazoles: Lead Optimization, Parasite Life Cycle Stage Profile, Mechanistic Evaluation, Killing Kinetics, and in Vivo Oral Efficacy in a Mouse Model” (J Med Chem, 2017)
Converted amounts (≈) assume the structure as drawn.

Assays:
Plasmodium falciparum [1] = assay: Anti-plasmodial activity against chloroquine-sensitive Plasmodium falciparum NF54 by [3H]-hypoxanthine incorporation assay; assay type: functional
Procedure, shortened: (§1)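 P. falciparum asexual blood-stage growth inhibition by [3H]hypoxanthine incorporation; chloroquine and artesunate run as reference drugs in every experiment; IC50 given as mean of ≥2 independent experiments.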

CHO = assay: Cytotoxicity against CHO cells after by MTT assay; assay type: cell-based; conditions: Cricetulus griseus
[2] = Selectivity index, ratio of IC50 for CHO cells to IC50 for chloroquine-sensitive Plasmodium falciparum NF54; assay type: toxicity; conditions: hamster, read-out: Ratio IC50
Procedure, shortened: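 Selectivity index = IC50 CHO / IC50 PfNF54.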

Plasmodium falciparum [3] = assay: Anti-plasmodial activity against multidrug resistant Plasmodium falciparum K1 by [3H]-hypoxanthine incorporation assay; assay type: functional; procedure, shortened: as §1
Plasmodium falciparum [4] = assay: Anti-plasmodial activity against chloroquine-sensitive Plasmodium falciparum NF54 late 4/5 stage gametocytes assessed as reduction in ATP levels after 24 hrs by BacTiter-Glo reagent based bioluminescence assay; assay type: functional; conditions: NF54, 24 h
Plasmodium falciparum [5] = assay: Ratio of IC50 for chloroquine-sensitive Plasmodium falciparum NF54 early 2/3 stage gametocytes to IC50 for chloroquine-sensitive Plasmodium falciparum NF54 late 4/5 stage gametocytes; assay type: functional
Procedure, shortened: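 Early (stage II/III) and late (stage IV/V) gametocytes tested in parallel luciferase reporter assays; stage preference = EG IC50/LG IC50.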

Huh-7 = assay: Cytotoxicity against human HuH7 cells at 1 to 10 uM after 48 hrs by Alamarblue assay; assay type: cell-based; conditions: huh-7, 48 h
[6] = Metabolic stability in Balb/c mouse liver microsomes assessed as compound remaining at 1 uM in presence of NADPH after 30 mins by LC-MS/MS analysis; assay type: ADME, microsome; conditions: read-out: Stability
Procedure, shortened: (§2)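 Mouse and human liver microsomes; % compound remaining after 30 min.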

[7] = Metabolic stability in human liver microsomes assessed as compound remaining at 1 uM in presence of NADPH after 30 mins by LC-MS/MS analysis; assay type: ADME, microsome; conditions: read-out: Stability; procedure, shortened: as §2
[8] = Kinetic solubility of the compound in FaSSIF at pH 6.5 after 2 hrs by shake flask method; assay type: physicochemical; conditions: read-out: Kinetic_solubility
Plasmodium falciparum [9] = assay: Ratio of IC50 for chloroquine-sensitive Plasmodium falciparum NF54 after 24 hrs to IC50 for chloroquine-sensitive Plasmodium falciparum NF54 after 72 hrs; assay type: functional

Row | SMILES | IC50 (Plasmodium falciparum [1]) [µM] | IC50 (CHO) [µM] | selectivity ratio [2] | IC50 (Plasmodium falciparum [3]) [µM] | further results
1 | CCNCCNc1cc(-c2ccc(C(F)(F)F)cc2)c(C#N)c2nc3cc(Br)ccc3n12 | 0.38 | 1.8 | 5 | – | –
2 | CCNCCNc1cc(-c2ccc(F)cc2)c(C#N)c2nc3ccccc3n12 | 0.33 | 11.5 | 35 | 0.54 | IC50 (Plasmodium falciparum [4]): 1.77 µM; Ratio IC50 (Plasmodium falciparum [5]): 2.1; Activity (Huh-7): Non-Toxic
3 | Cc1ncc2n1-c1ccc(Cl)cc1C(c1ccccc1F)=NC2 [MIDAZOLAM] | – | – | – | – | remaining at 0.5 h, 1 µM [6]: 1.3%; remaining at 0.5 h, 1 µM [7]: 0.1%
4 | CN1CCN(c2cc(-c3ccc(C(F)(F)F)cc3)c(C#N)c3nc4ccccc4n23)CC1 | 7.26 | – | – | 0.46 | –
5 | CC1(O)CCC(Nc2cc(-c3ccc(C(F)(F)F)cc3)c(C#N)c3nc4ccccc4n23)CC1 (configuration not stated) | 6.45 | – | – | – | –
6 | CCNCCNc1cc(-c2ccc(Cl)cc2)c(C#N)c2nc3ccccc3n12 | 0.66 | 9.6 | 15 | 0.43 | IC50 (Plasmodium falciparum [4]): 0.69 µM; Ratio IC50 (Plasmodium falciparum [5]): 1.5; Activity (Huh-7): Non-Toxic
7 | Cc1c(-c2ccc(C(F)(F)F)cc2)c(C#N)c2nc3ccccc3n2c1NCCN1CCC(O)C1 (configuration not stated) | 0.55 | 25 | 45 | 0.47 | solubility kinetic at 2 h [8]: < 5 µM
8 | CCNCCNc1cc(-c2ccc(C#N)cc2)c(C#N)c2nc3ccccc3n12 | 0.17 | 3.9 | 23 | 0.2 | IC50 (Plasmodium falciparum [4]): 2.66 µM; Ratio IC50 (Plasmodium falciparum [5]): 1.3; Activity (Huh-7): Non-Toxic
9 | CS(=O)(=O)NCCNc1cc(-c2ccc(C(F)(F)F)cc2)c(C#N)c2nc3ccccc3n12 | 9.1 | – | – | – | –
10 | CCNCCNc1cc(-c2ccc(S(C)(=O)=O)cc2)c(C#N)c2nc3ccccc3n12 | 0.31 | 204 | 658 | 0.33 | solubility kinetic at 2 h [8]: 40 µM (≈ 17.3 µg/mL); remaining at 0.5 h, 1 µM [6]: 86%
11 | CNC1CCN(c2cc(-c3ccc(C(F)(F)F)cc3)c(C#N)c3nc4ccccc4n23)CC1 | 0.84 | 6.31 | 8 | 0.9 | –
12 | N#Cc1c(-c2ccc(C(F)(F)F)cc2)cc(N2CC(O)C2)n2c1nc1ccccc12 | 21.3 | – | – | – | –
13 | N#Cc1c(-c2ccc(C(F)(F)F)cc2)cc(NCC2CCOCC2)n2c1nc1ccccc12 | > 10 | – | – | – | –
14 | CCNCCNc1cc(-c2ccccc2F)c(C#N)c2nc3ccccc3n12 | 0.89 | 24.4 | 27 | 1 | –
15 | N#Cc1c(-c2ccc(C(F)(F)F)cc2)cc(N2CCC(=O)CC2)n2c1nc1ccccc12 | > 10 | – | – | – | –
16 | CCNCCNc1cc(-c2ccc([S+](C)[O-])cc2)c(C#N)c2nc3ccccc3n12 (configuration not stated) | 3.81 | – | – | – | –
17 | CCNCCNc1cc(-c2ccc(C(F)(F)F)cc2)c(C#N)c2nc3ccc(Br)cc3n12 | 0.07 | 4.44 | 63 | – | –
18 | N#Cc1c(-c2ccc(C(F)(F)F)cc2)cc(NCC2CCS(=O)(=O)CC2)n2c1nc1ccccc12 | > 10 | – | – | – | –
19 | CS(=O)(=O)c1ccc(-c2cnc(N)c(-c3ccc(C(F)(F)F)nc3)c2)cc1 [MMV-048] | – | – | – | – | remaining at 0.5 h, 1 µM [6]: 94%; remaining at 0.5 h, 1 µM [7]: 93%
20 | CCNCCNc1cc(-c2cccc(C(F)(F)F)c2)c(C#N)c2nc3ccccc3n12 | 0.21 | 5.92 | 28 | 0.34 | IC50 (Plasmodium falciparum [4]): 0.49 µM; Ratio IC50 (Plasmodium falciparum [5]): 1.6; Activity (Huh-7): Non-Toxic
21 | N#Cc1c(-c2ccc(C(F)(F)F)cc2)cc(NC2CCNCC2)n2c1nc1cc(Cl)cc(Cl)c12 | 0.26 | 5.9 | 22.3 | – | –
22 | CCNCCNc1cc(-c2ccc(C(F)(F)F)cc2)c(C#N)c2nc3cnccc3n12 | 0.27 | 3.14 | 6 | 0.84 | –
23 | N#Cc1c(-c2ccc(C(F)(F)F)cc2)cc(N2CCC(N)CC2)n2c1nc1ccccc12 | 0.95 | 15.8 | 17 | 0.7 | solubility kinetic at 2 h [8]: < 5 µM; remaining at 0.5 h, 1 µM [6]: 92%; remaining at 0.5 h, 1 µM [7]: 91%
24 | N#Cc1c(-c2ccc(C(F)(F)F)cc2)cc(N2CCC(N)CC2)n2c1nc1cc(Cl)cc(Cl)c12 | 0.18 | 2.98 | 7.3 | 0.21 | –
25 | CCNCCNc1cc(-c2ccccc2)c(C#N)c2nc3ccccc3n12 | 0.7 | 18.3 | 26 | 1.07 | IC50 (Plasmodium falciparum [4]): 1.44 µM; Activity (Huh-7): Non-Toxic
26 | N#Cc1c(-c2ccc(C(F)(F)F)cc2)cc(NC2CCS(=O)(=O)CC2)n2c1nc1ccccc12 | 7.81 | – | – | – | –
27 | CS(=O)(=O)N1CCC(Nc2cc(-c3ccc(C(F)(F)F)cc3)c(C#N)c3nc4ccccc4n23)CC1 | 5.02 | – | – | – | –

Row | SMILES | IC50 (Plasmodium falciparum [1]) [µM] | IC50 (CHO) [µM] | selectivity ratio [2] | IC50 (Plasmodium falciparum [3]) [µM] | further results
28 | CS(=O)(=O)N1CCN(CCNc2cc(-c3ccc(C(F)(F)F)cc3)c(C#N)c3nc4ccccc4n23)CC1 | > 10 | – | – | – | –
29 | N#Cc1c(-c2ccc(C(F)(F)F)cc2)cc(NCCN2CCCC2=O)n2c1nc1ccccc12 | 5.99 | – | – | – | –
30 | CCNCCNc1cc(-c2ccc(C(F)(F)F)cc2)c(C#N)c2nc3cccc(Br)c3n12 | 0.15 | 1.55 | 2 | 0.24 | –
31 | CCNCCNc1cc(C2CCCC2)c(C#N)c2nc3ccccc3n12 | 0.83 | 3.77 | 5 | 0.82 | IC50 (Plasmodium falciparum [4]): 0.67 µM; Ratio IC50 (Plasmodium falciparum [5]): 1.7; Activity (Huh-7): Non-Toxic
32 | CCNCCNc1cc(C(F)(F)F)c(C#N)c2nc3ccccc3n12 | 2.93 | – | – | – | –
33 | CC(=O)NCCNc1cc(-c2ccc(C(F)(F)F)cc2)c(C#N)c2nc3ccccc3n12 | 16.4 | – | – | – | –
34 | N#Cc1c(-c2ccc(C(F)(F)F)cc2)cc(N2CCNCC2)n2c1nc1ccccc12 | 3 | – | – | 0.44 | –
35 | CN1CCC(Nc2cc(-c3ccc(C(F)(F)F)cc3)c(C#N)c3nc4cc(Cl)c(Cl)cc4n23)CC1 | 0.05 | 4.19 | 6.1 | 0.19 | –
36 | CN1CCC(Oc2cc(-c3ccc(C(F)(F)F)cc3)c(C#N)c3nc4ccccc4n23)CC1 | 0.7 | 4.07 | 6 | 0.96 | –
37 | CNC1CCCN(c2cc(-c3ccc(C(F)(F)F)cc3)c(C#N)c3nc4ccccc4n23)C1 (configuration not stated) | 1.38 | – | – | – | –
38 | CN1CCC(Nc2cc(-c3ccc(C(F)(F)F)cc3)c(C#N)c3nc4ccccc4n23)CC1 | 0.44 | 5.98 | 14 | 1 | solubility kinetic at 2 h [8]: < 5 µM; remaining at 0.5 h, 1 µM [6]: 63%; remaining at 0.5 h, 1 µM [7]: 75%; Ratio IC50 (Plasmodium falciparum [9]): <1.5
39 | CCN(CC)CCCC(C)Nc1cc(C(F)(F)F)c(C#N)c2nc3ccccc3n12 (configuration not stated) | 4.13 | – | – | – | –
40 | CC(=O)N1CCC(Nc2cc(-c3ccc(C(F)(F)F)cc3)c(C#N)c3nc4ccccc4n23)CC1 | 4.42 | – | – | – | –
41 | N#Cc1c(-c2ccc(C(F)(F)F)cc2)cc(NCCN2CCC(O)C2)n2c1nc1ccccc12 (configuration not stated) | 0.04 | 6.12 | 153 | 0.03 | solubility kinetic at 2 h [8]: < 5 µM; remaining at 0.5 h, 1 µM [6]: 51%; Ratio IC50 (Plasmodium falciparum [9]): 18
42 | N#Cc1c(-c2ccc(C(F)(F)F)cc2)cc(N2CCC(O)CC2)n2c1nc1ccccc12 | > 24 | – | – | – | –
43 | N#Cc1c(-c2ccc(C(F)(F)F)cc2)cc(NCCN2CCC(O)CC2)n2c1nc1ccccc12 | 1.1 | – | – | – | solubility kinetic at 2 h [8]: < 5 µM
44 | N#Cc1c(-c2ccc(C(F)(F)F)cc2)cc(N2CCC(O)C2)n2c1nc1ccccc12 (configuration not stated) | 8.48 | – | – | – | –
45 | CNC1CCN(c2cc(-c3ccc(C(F)(F)F)cc3)c(C#N)c3nc4ccccc4n23)C1 (configuration not stated) | 1.14 | – | – | – | –
46 | CCNCCNc1cc(-c2ccc(C(F)(F)F)cc2)c(C#N)c2nc3ncccc3n12 | 0.14 | 4.1 | 5 | 0.13 | solubility kinetic at 2 h [8]: 10 µM (≈ 4.24 µg/mL)
47 | N#Cc1c(-c2ccc(C(F)(F)F)cc2)cc(NC2CCC(O)CC2)n2c1nc1ccccc12 (configuration not stated) | > 10 | – | – | – | –
48 | CC(C)(O)C1CCC(Nc2cc(-c3ccc(C(F)(F)F)cc3)c(C#N)c3nc4ccccc4n23)CC1 (configuration not stated) | 4.96 | – | – | – | –
49 | CC[C@H]1CN2CCc3cc(OC)c(OC)cc3[C@@H]2C[C@@H]1C[C@H]1NCCc2cc(OC)c(OC)cc21 [EMETINE] | – | 0.095 | – | – | –
50 | CCNCCNc1c(F)c(-c2ccc(C(F)(F)F)cc2)c(C#N)c2nc3ccccc3n12 | 5.53 | – | – | – | solubility kinetic at 2 h [8]: 160 µM (≈ 70.6 µg/mL); remaining at 0.5 h, 1 µM [6]: 35%; remaining at 0.5 h, 1 µM [7]: 39%
51 | CCNCCNc1cc(C2CCCCC2)c(C#N)c2nc3ccccc3n12 | 0.47 | 3.19 | 7 | 0.67 | solubility kinetic at 2 h [8]: 10 µM (≈ 3.61 µg/mL); remaining at 0.5 h, 1 µM [6]: 42%; IC50 (Plasmodium falciparum [4]): 0.46 µM; Ratio IC50 (Plasmodium falciparum [5]): 3.3; Activity (Huh-7): Non-Toxic
52 | CCNCCNc1cc(-c2ccc(SC)cc2)c(C#N)c2nc3ccccc3n12 | 3.9 | – | – | – | –
53 | CCNCCNc1cc(-c2ccc(C(=O)OC)cc2)c(C#N)c2nc3ccccc3n12 | 1.56 | – | – | – | IC50 (Plasmodium falciparum [4]): 1.68 µM; Ratio IC50 (Plasmodium falciparum [5]): 1.4; Activity (Huh-7): Non-Toxic
54 | CCc1nc(N)nc(N)c1-c1ccc(Cl)cc1 [PYRIMETHAMINE] | – | – | – | – | Ratio IC50 (Plasmodium falciparum [9]): 6
